Assay results pooled from the literature.
Target: Serine/threonine-protein kinase Chk1 (CHEK1, Homo sapiens, UniProt O14757)
Sequence (O14757 1-476, as in one of the studies): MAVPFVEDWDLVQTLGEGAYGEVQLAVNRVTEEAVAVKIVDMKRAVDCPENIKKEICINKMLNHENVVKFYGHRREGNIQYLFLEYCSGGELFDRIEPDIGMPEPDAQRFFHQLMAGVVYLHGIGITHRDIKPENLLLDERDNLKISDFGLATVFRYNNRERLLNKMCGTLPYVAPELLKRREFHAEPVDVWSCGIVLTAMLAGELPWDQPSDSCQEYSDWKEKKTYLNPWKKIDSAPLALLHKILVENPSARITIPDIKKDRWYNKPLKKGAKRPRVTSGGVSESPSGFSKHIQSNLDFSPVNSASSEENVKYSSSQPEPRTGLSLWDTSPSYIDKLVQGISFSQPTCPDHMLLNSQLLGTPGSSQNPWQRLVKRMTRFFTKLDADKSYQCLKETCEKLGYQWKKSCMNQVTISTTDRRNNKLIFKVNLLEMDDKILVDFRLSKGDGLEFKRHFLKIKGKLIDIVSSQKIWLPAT

CCN(CC)CCNC(=O)c1c(C)[nH]c(/C=C2\C(=O)Nc3ccc(F)cc32)c1C  remaining signal (cell-free assay; 0.5 µM): 29.2%
Nc1nc(Nc2ccccc2)sc1C(=O)c1c(F)cccc1F  remaining activity (enzyme activity, inhibitor; 10 µM): 86%
CN(C)CC#Cc1ccc(OCCCc2sc(N3CCc4cccc(C(=O)Nc5nc6ccccc6s5)c4C3)nc2C(=O)O)c(F)c1  remaining binding (cell-free assay, competition with immobilised ligand; 1 µM): 89%
Clc1ccc(Nc2nnc(Cc3ccncc3)c3ccccc23)cc1  remaining signal (cell-free assay; 0.5 µM): 96.5%
Cc1cc(NC(=O)c2cccc3cc(-c4cccc5[nH]nc(N)c45)ccc23)ccc1F  activity vs control (enzyme activity, inhibitor; 0.1 µM): 96%
CS(=O)(=O)NCC[C@H](NC(=O)c1cncc2c1cnn2-c1ccc(F)cc1)c1ccnc(S(C)(=O)=O)c1  remaining binding (cell-free assay, competition with immobilised ligand; 1 µM): 97%
C[C@@H]1CCN(C(=O)CC#N)C[C@@H]1N(C)c1ncnc2[nH]ccc12  remaining signal (cell-free assay, inhibitor; 0.5 µM): 94.1%
CCN1CCN(Cc2ccc(NC(=O)c3ccc(C)c(/C=C/c4cnc5[nH]ccc5c4OC)c3)cc2C(F)(F)F)CC1  inhibition (target engagement in cells, inhibitor, chemoproteomics; A-375; 5 µM): -51.1%
CC(C)(C)c1nc2c(s1)c1nc(N)ncc1c1ccc(NS(=O)(=O)c3c(F)cccc3F)c(F)c12  remaining activity (enzyme activity, inhibitor, radiometric; 1 µM): 94%
Cc1ccc(NC(=O)c2ccc(CN3CCN(C)CC3)cc2)cc1Nc1nc(-c2cccnc2)cs1  remaining signal (cell-free assay; 0.5 µM): 110%
Cc1ccc(C(=O)NCc2ccsc2)cc1C#Cc1cn(C(C)C)c2ncnc(N)c12  activity vs control (enzyme activity, inhibitor; 1 µM): 87%
C[C@@]1(Cc2ccc(C#N)cc2)C(=O)N(c2cc(Cl)cc(Cl)c2)c2ncc(C(=O)NC3(c4nc(C5CCC5)no4)CC3)n21  remaining binding (cell-free assay, competition with immobilised ligand; 1 µM): 90%
COc1cc(Nc2cnc(C#N)c(O[C@H](C)CN(C)C)n2)ncc1-c1cnn(C)c1  remaining activity (enzyme activity, inhibitor, radiometric; 1 µM): 17%
Oc1cccc(-c2nc(N3CCOCC3)c3oc4ncccc4c3n2)c1  remaining activity (enzyme activity, inhibitor; 10 µM): 115%
Cc1ccc(NC(=O)c2ccc(C)c(C(F)(F)F)c2)cc1C#Cc1nn(C2CCC(O)CC2)c2ncnc(N)c12 (stereo not drawn)  remaining signal (cell-free assay; 10 µM): 114%
Nc1ncnc2occ(-c3ccc(NC(=O)Nc4cc(C(F)(F)F)ccc4F)cc3)c12  remaining signal (cell-free assay, inhibitor; 20 µM): 100%
COCCOc1nc(-c2ccc(Cl)nc2)nc2c1CN(C(=O)c1ncn3ccccc13)CC2  remaining binding (cell-free assay, competition with immobilised ligand; 0.1 µM): 100%
Cc1cnc(NC2CCOCC2)nc1-n1cnc(C(=O)NC(CN)c2cc(F)cc(Cl)c2)c1 (stereo not drawn)  remaining activity (enzyme activity, inhibitor, radiometric; 1 µM): 35%
Nc1cnc(N2CCc3cc(S(=O)(=O)Nc4c(F)cc(Cl)cc4F)cc(N4CCCC4=O)c32)nc1  remaining binding (cell-free assay, competition with immobilised ligand; 1 µM): 95%
O=C(Nc1cnn(-c2csc(C(=O)NC3COC3)c2)c1)Nc1c(F)cccc1Cl  remaining activity (enzyme activity, inhibitor; 5 µM): 141%
O=C(NS(=O)(=O)c1ccc(NCC2CCOCC2)c([N+](=O)[O-])c1)c1ccc(N2CCN(Cc3ccc(C(F)(F)F)cc3-c3ccc(Cl)cc3)CC2)cc1Oc1cnc2[nH]ccc2c1  remaining binding (cell-free assay, competition with immobilised ligand; 1 µM): 100%
Cc1sc(C(=O)NC2COC2)cc1-n1cc(NC(=O)Nc2c(F)cccc2Cl)cn1  remaining activity (enzyme activity, inhibitor; 10 µM): 118%
COc1cc2c(Nc3ccc(Br)cc3F)ncnc2cc1OCC1CCN(C)CC1  remaining signal (cell-free assay; 0.5 µM): 94.4%
COc1ccc2cc(OCC3(C(=O)O)CN(C(=O)c4ccc(F)cc4)C3)ccc2c1  remaining binding (cell-free assay, competition with immobilised ligand; 1 µM): 87%
